# Source: PubChem BioAssay
# Sampled rows, rich in hits. Any-hit rate of the full collection: about 2.5%.
# TCR CD3 inh = blocks the human TCR-CD3 interaction | 360,000 tested, 0.37% active | TAMRA-labeled TCR probe fluorescence, biochemical | inhibition, % at 9.4 µM; in the data active means inhibition above about 19%;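 further: recombinant mutant TCR 2C K166C tagged with TAMRA read by polarization; 0% = receptor in buffer alone and 100% = receptor with positive control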
# PRMT1 inh = inhibitors of human PRMT1 | inhibition, % at 2.79 µM | Q99873 | recombinant PRMT1, activity-based probe fluorescence polarization | 370,000 tested, 1.3% active | AID 652257;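 active means inhibition above about 21% made by adding two undisclosed values, limit read from the data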
# SIAE inh = blocks human sialic acid acetylesterase; Q9HAT2; SIAE FP-Rh probe binding, fluorescence polarization; inhibition, % at 9.66 µM; 370,000 tested, 0.69% active; AID 1053197;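 active means inhibition above a cutoff: mean of compounds within the control limits plus 3 SD of those, cut at about 17% in these data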;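 further: 0% = plate median of compound wells and 100% = probe without SIAE protein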
# Target sequence (Q9HAT2 whole entry, looked up): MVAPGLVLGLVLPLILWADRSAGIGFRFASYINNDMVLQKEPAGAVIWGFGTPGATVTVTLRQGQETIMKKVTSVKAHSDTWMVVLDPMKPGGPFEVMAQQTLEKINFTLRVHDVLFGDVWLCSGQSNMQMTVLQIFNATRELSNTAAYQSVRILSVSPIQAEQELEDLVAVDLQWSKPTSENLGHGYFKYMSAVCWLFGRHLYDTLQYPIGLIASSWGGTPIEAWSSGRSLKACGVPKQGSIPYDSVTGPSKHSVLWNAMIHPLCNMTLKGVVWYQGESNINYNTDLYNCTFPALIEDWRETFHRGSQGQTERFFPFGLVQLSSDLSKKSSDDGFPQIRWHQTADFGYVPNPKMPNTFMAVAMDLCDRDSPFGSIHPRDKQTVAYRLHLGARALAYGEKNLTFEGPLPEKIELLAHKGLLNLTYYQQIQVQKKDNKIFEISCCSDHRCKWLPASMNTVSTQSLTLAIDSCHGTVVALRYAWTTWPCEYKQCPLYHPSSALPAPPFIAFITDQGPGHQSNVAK
# HTRA1 inhibitor = HTRA1 (human) protease inhibition; recombinant HTRA1, FP-rhodamine activity-based probe, fluorescence polarization; inhibition, % at 5.96 µM; 340,000 tested, 0.5% active; in the data active means inhibition above about 36%;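 further: 0% = enzyme with DMSO and 100% = wells lacking enzyme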
# mABHD4 FP = inhibits mouse alpha/beta hydrolase domain 4; Q8VD66; purified mABHD4, FP-Rh probe fluorescence polarization; inhibition, % at 8.92 µM; 370,000 tested, 0.54% active;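 active means inhibition exceeding the mean over every tested compound plus 3 SD, cut at about 30% in these data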;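 further: 0% = plate median of compound wells and 100% = S159A mutant with DMSO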
#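 Material: mouse ABHD4 enzyme, wild type; Benchmarks: S159A mutant high control, sample median low control; Buffer or medium: HEPES pH 7.0, NaCl, Pluronic buffer; Signal: fluorescence polarization; Read-out: percent inhibition of probe binding, normalized to plate controls; Timing: pre-incubation 45 min, probe exposure 60 min, at 25 °C; Dosing: 8.92 µM, single dose.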
# Starred values were filed as active, the others as inactive; nt = not tested or not shown; + = active, no number.
SMILES,TCR CD3 inh,PRMT1 inh,SIAE inh,HTRA1 inhibitor,mABHD4 FP
COC(=O)[C@]12C[C@H](CC(=O)NCc3ccc(C)o3)C(=O)N(Cc3cccc4ccccc34)C1=C[C@H](C(C)C)O[C@@H]2C1CC1,nt,1,3,nt,-14
O=C(CSc1nnc(-c2cccs2)n1-c1ccccc1)N1CCCC1,6,3,1,-2,2
CC(=O)Nc1ccc(NC(=O)N2CCCCC2)cc1,-3,2,1,1,-7
C[C@H](CO)N1C[C@H](C)[C@@H](CN(C)C(=O)Nc2ccccc2)OCc2cn(nn2)CCCC1=O,0,-1,-8,nt,3
Cc1cc(C)c(NC(=S)N(CCN2CCCCC2)Cc2ccco2)c(C)c1,-1,5,10,-2,-1
CCOc1ccc(N(CC(=O)Nc2c(C)n(C)n(-c3ccccc3)c2=O)S(=O)(=O)c2cc(OC)ccc2OC)cc1,nt,3,-6,nt,0
C[C@H]1[C@@H](OC(=O)NCc2ccccc2)CC[C@@]23CCCN2C(=O)CCC[C@@H]13,nt,-2,-1,nt,-1
CCOC(=O)[C@]12CCCC3=C1N(CCC3)C(=O)[C@@H](CC(=O)NCc1ccc(OC)c(OC)c1)C2,nt,-3,-3,nt,-5
Cc1cc(N2CCN(CC(C)(C)O)C[C@H]2C)ccc1N1CCN(Cc2ccccc2)[C@H](C)C1,-9,1,-1,nt,1
O=C(O)c1ccc(-c2ccc(/C=C3\NC(=O)N(Cc4ccc(Cl)cc4)C3=O)o2)cc1Cl,2,43*,-24,-7,18
COc1cc(/C=C2\SC(c3ccc(C)cc3)=NC2=O)ccc1O,-10,29*,-5,23,-1
CCOc1ccc(NC(=O)CSc2nncc(=O)n2N)cc1,-2,34*,7,3,4
CC(=O)c1csc(-c2cccc(-c3nc4ccc(Cl)cn4c3NC3CCCCC3)c2)c1,-7,0,6,-5,4
COc1ccc2cc3[n+](cc2c1O)CCc1cc2c(cc1-3)OCO2,25*,11,20*,nt,31*
O=C(Nc1ccc(F)cc1)C1CC(=O)N(Cc2ccco2)C1 (stereo unspecified),9,-1,9,-4,3
CCCN(CC1CC1)C(=O)c1ccc(CNC(=O)c2cccc(Br)c2)cc1,nt,5,-5,nt,-6
CCOC(=O)N1CCN(C(=O)C[C@H]2C[C@@]3(C(=O)OC)C(=C[C@H](C4CCCC4)O[C@@H]3C)N(CCC3=CCCCC3)C2=O)CC1,nt,4,-1,nt,-3
CC/C(=N\Nc1ccccc1[N+](=O)[O-])c1ccc(O)cc1,7,2,8,nt,40*
CC(=O)Nc1ccc(SC[C@H](CC(C)C)N2CCN(CC(C)C)CCC2=O)cc1,2,23*,-1,-6,-6
O=C(Nc1ccccc1)Nc1ccc(Cl)c([N+](=O)[O-])c1,1,-1,54*,-21,-19
COc1cccc(C(=O)Nc2ccc(C(=O)NCC3COc4ccccc4O3)cc2)c1 (stereo unspecified),nt,4,-7,nt,2
O=C(O)/C=C/c1cn(-c2ccccc2)nc1-c1cc2ccccc2oc1=O,-8,8,-10,-2,2
O=C(NCCO)[C@H](Cc1ccccc1)NC1(C(=O)NCCN2CCOCC2)CCCCC1,nt,0,-5,nt,0
Cc1occc(=O)c1OC(=O)Nc1ccc(Cl)c(Cl)c1,73*,-3,-177,-88,-94
Cc1ccc(-c2csc(NC(=O)c3ccc(Br)cc3)c2C(=O)O)cc1,-12,2,3,-9,-8
SMILES,TCR CD3 inh,PRMT1 inh,SIAE inh,HTRA1 inhibitor,mABHD4 FP
O=C(CCN1C(=O)/C(=C\c2ccccc2)SC1=S)NNC(=O)c1cccnc1,2,-4,-2,6,-10
COC(=O)Nc1cc(C(=O)c2ccc(Cl)cc2Cl)c[nH]1,-39,24*,-18,-13,-45
COCCN=C1NC(=O)C(CC(=O)Nc2cccc(Cl)c2C)S1 (stereo unspecified),-4,24*,0,nt,-7
COc1ccc(NC2c3ncccc3C(=O)N2Cc2ccccc2)c(OC)c1 (stereo unspecified),-4,1,+,2,7
COc1ccc(C(NC(=O)c2cccnc2)c2cc(Cl)c3cccnc3c2O)cc1OC (stereo unspecified),2,1,10,45*,7
N#Cc1ccc2nc(-c3ccc(CN4CCC(c5nc6ccccc6[nH]5)CC4)cc3)c(-c3ccccc3)nc2c1,3,-7,-16,nt,1
Cn1c(SCC(=O)N/N=C/C=C/c2ccco2)nc2ccccc21,17,24*,11,6,6
COCC(=O)N1C[C@H]2CON(C)[C@H]2C[C@H]1c1cccc(-c2cc(Cl)cc(Cl)c2)c1,-8,6,-1,nt,4
CC(C)(C)NC(=O)C(c1cccc2ccccc12)n1c(=O)c(-c2ccco2)nc2ccccc21 (stereo unspecified),-10,22*,0,nt,-14
CCCC(=O)N1CCC[C@]2(CC[C@@H](CCC(=O)OCC)O2)C1,nt,-2,-2,nt,-5
COc1ccc(C(=O)Oc2c(CN3CCOCC3)cc(Cl)c3cccnc23)cc1OC,7,11,10,nt,6
Cc1nnc(C)n1/N=C/c1c(O)ccc2ccccc12,4,1,-4,4,-3
CC(C)CN1C(=O)NC(NS(=O)(=O)c2ccc(N)cc2)(C(F)(F)F)C1=O (stereo unspecified),-3,24*,-3,2,-4
CCSC(=Nc1ccccc1)C1=C(O)COC1=O,-1,1,19*,-2,-11
Cc1ccc(C)c(SCC(=O)Nc2oc(C)c3c(C)n[nH]c(=O)c23)c1,-4,22*,3,-1,1
O=C(NCc1ccccc1)[C@H]1CCCN1C(=O)[C@H]1CCCN1C(=O)c1cccc(Cl)c1,5,1,-2,nt,8
COc1ccc(/C=N/Nc2nc(C)cc(-c3ccccc3)n2)c(OC)c1,-2,-2,-1,1,2
COc1cc(/C=C2\SC(c3ccc(C)cc3)=NC2=O)cc(OC)c1OC,nt,nt,nt,1,nt
COc1c(Cl)cc(C(=O)NN)cc1Cl,-1,0,-2,-7,-9
S=c1[nH]nc(-c2ccccc2)n1/N=C/c1ccc(Cl)cc1,0,22*,5,2,-3
CCOc1cc(C2Nc3cccc4cccc(c34)N2)ccc1O,nt,nt,nt,37*,nt
Nc1c(C(=O)N2CCN(CCc3ccccc3)CC2)cnn1-c1ccccc1,nt,1,3,nt,4
O=C1C(Cl)=C(N2CCOCC2)C(=O)N1c1cccc(C(F)(F)F)c1,-5,22*,-1,-28,6
Cc1ccc(S(=O)(=O)C(C#N)c2nc3ccccc3nc2N2CCCC2)cc1 (stereo unspecified),-5,58*,6,4,16
O=C(c1nc2ccc(Cl)cn2c1CN1CCCC1)N1CCc2ccccc2C1,11,24*,0,8,1
